Rad51 HR inh: Rad51 (human) homologous recombination inhibition. inhibition, % at 10 µM. AID 1385. hRad51 DNA strand exchange, fluorescence dequenching. actives 0.085% (n = 200,000). Q06609;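 active means inhibition above 40% at the single screening dose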;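 further: 0% = DMSO control wells and 100% = blanks with heterologous ssDNA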
Target sequence (Q06609 whole entry, looked up): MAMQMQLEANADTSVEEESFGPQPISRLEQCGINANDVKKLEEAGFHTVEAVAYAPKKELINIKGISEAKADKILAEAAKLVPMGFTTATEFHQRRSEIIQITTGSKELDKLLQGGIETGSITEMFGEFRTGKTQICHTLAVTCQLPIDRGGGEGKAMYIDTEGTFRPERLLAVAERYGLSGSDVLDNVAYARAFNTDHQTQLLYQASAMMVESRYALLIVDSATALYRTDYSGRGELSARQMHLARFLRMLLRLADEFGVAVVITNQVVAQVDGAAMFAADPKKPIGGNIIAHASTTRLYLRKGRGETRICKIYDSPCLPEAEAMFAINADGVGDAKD
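Material: human Rad51–ssDNA filaments; Probe or stimulus: labelled 47-mer dsDNA for strand exchange; Doses: single 10 µM dose; Incubation: 37 °C 15-min filament assembly, 30-min compound preincubation, 15-min exchange; Technique: FRET fluorescence dequenching, excitation 485 nm, emission 520 nm; Measure: Fluorescence-based percent inhibition, control- and blank-normalised; Benchmarks: plate control and blank wells.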
CHT inh: inhibits the human high affinity choline transporter; actives 0.86% (n = 310,000); CHT-expressing cells, membrane potential dye, choline response; active compounds read low; B-score at 10 µM; Q9GZV3; AID 488975;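 active means B-score over 3 SD under the library average, and starting fluorescence ratio not unusually high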;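 further: choline stimulus applied at its EC90 after an EC20 pre-addition; B-score computed on integrated fluorescence ratio after choline addition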
KCC2 mod: modulators of human KCC2 chloride dependent transport; actives 2.2% (n = 190,000); Q9H2X9; KCC2 cells, thallium flux FluoZin-2 fluorescence; B-score of Tl+ flux slope (higher = more flux/activation; lower = inhibition) at 10 µM;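 active means thallium flux slope and its plate-corrected score both differing from the plate sample mean at a set confidence after two filtering rounds, in either direction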;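 further: slope of fluorescence scaled to starting intensity during 10 to 20 s after thallium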
CHT PAM: allosterically activates the human high affinity choline transporter; Q9GZV3; CHT-expressing cells, membrane potential dye, choline EC20; active compounds read high; LV-AA mutant CHT in HEK293 cells; B-score at 10 µM; actives 0.49% (n = 310,000); AID 488977;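 active means initial fluorescence not abnormally high and integrated response B-score, plate-corrected, over 3 SD above library mean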
The depositor's hits bear a star. This is a sample that favours compounds with a hit; in the whole collection about 2.6% have one here.

O=C(NCCNC(=O)c1ccc(Cl)cc1Cl)c1ccco1 was read as CHT inh inactive and CHT PAM inactive.
For O=C(NCc1cccc(C(F)(F)F)c1)c1cc(Cl)cc(Cl)c1 the results were Rad51 HR inh 2, CHT inh inactive, KCC2 mod 0.86 and CHT PAM inactive.
Screening CN(C)/C=N/NC(=O)c1ccccc1 returned Rad51 HR inh -4, CHT inh inactive, KCC2 mod -0.11 and CHT PAM inactive.
For Cc1cccc(C2c3[nH]c4ccccc4c3CCN2C(=O)c2ccc(=O)[nH]c2)n1 (stereo not drawn) the results were Rad51 HR inh 6, CHT inh inactive, KCC2 mod -0.12 and CHT PAM inactive.
COc1cc(/C=C2\SC(=S)NC2=O)ccc1OS(=O)(=O)c1ccccc1 was read as Rad51 HR inh -4, CHT inh inactive, KCC2 mod 80* and CHT PAM inactive.
Screening CCC1CCCCN1CCCNC(=O)c1ccc2c(c1)N(Cc1c(F)cccc1Cl)C(=O)CS2 (stereo not drawn) returned CHT inh -5.4* and CHT PAM inactive.
For CN(Cc1ccccc1)C(=S)NC(=O)c1ccc(-c2ccccc2)cc1 the results were Rad51 HR inh 0, CHT inh inactive, KCC2 mod 29* and CHT PAM inactive.
Screening NC(=O)c1ccc2c(c1)OCCO2 returned Rad51 HR inh -8, CHT inh inactive, KCC2 mod -3.2* and CHT PAM inactive.
CCc1ccc(/C=C2/SC(=S)N(CCCC(=O)Nc3ccccc3C(=O)O)C2=O)cc1 was read as CHT inh -7.5* and CHT PAM inactive.
For CC(C)(C)NC(=O)NC(=O)COC(=O)CCC1CCCC1 the results were Rad51 HR inh 46*, CHT inh inactive, KCC2 mod 0.68 and CHT PAM inactive.
`C/C(=N\NC(=O)c1c(Br)c(C)nn1C)c1cccc(NC(=O)c2ccccc2C)c1` gave CHT inh inactive, KCC2 mod -2.8 and CHT PAM inactive.
Screening O=C(NCc1cccnc1)C(=O)Nc1ccc([N+](=O)[O-])cc1 returned Rad51 HR inh 13, CHT inh inactive, KCC2 mod 0.013 and CHT PAM inactive.
`Fc1ccc(NC(=S)N/N=C/c2ccc(F)c(F)c2)c(F)c1` gave Rad51 HR inh 2, CHT inh inactive, KCC2 mod 20* and CHT PAM inactive.
For O=C(CNC(=O)c1cccs1)c1ccc([N+](=O)[O-])cc1 the results were Rad51 HR inh -9, CHT inh inactive, KCC2 mod 0.0094 and CHT PAM inactive.
Cc1ccc(C)c(NC(=S)NNC(=O)c2cc3c(s2)CCC(C)C3)c1 (stereo not drawn) was read as Rad51 HR inh 0, CHT inh inactive, KCC2 mod 28* and CHT PAM inactive.
Screening CCN(CC)c1ccc(S(=O)(=O)N2CCOCC2)cc1NC(=O)CN1CCN(Cc2ccccc2)CC1 returned Rad51 HR inh 4, CHT inh inactive, KCC2 mod -1.6 and CHT PAM inactive.
For O=C(NN=c1c(=O)c2ccccc2c1=O)c1ccccc1 the results were Rad51 HR inh 7, CHT inh inactive, KCC2 mod 8.6* and CHT PAM inactive.
S=c1[nH]nc(COc2ccccc2)n1Cc1ccccc1 was read as Rad51 HR inh -5, CHT inh inactive, KCC2 mod 3.3 and CHT PAM inactive.
CC(OC(=O)Cc1ccc(F)cc1)C(=O)NCc1ccc2c(c1)OCO2 (stereo not drawn) was read as CHT inh inactive and CHT PAM inactive.
O=C(NNC(=O)c1cccnc1SCc1cccc([N+](=O)[O-])c1)c1ccccn1 was read as CHT inh inactive, KCC2 mod 6.9* and CHT PAM inactive.
For COc1ccc(-c2nnc(NC(=O)c3ccc(S(=O)(=O)N4COCC4(C)C)cc3)o2)cc1 the results were CHT inh inactive, KCC2 mod 8.2* and CHT PAM inactive.
CCC(C)N(C(=O)CSc1nnc(COc2ccccc2F)n1N)C1CCS(=O)(=O)C1 (stereo not drawn) was read as CHT inh inactive and CHT PAM inactive.
CCC(CC)C(=O)NCc1ccc(OC)cc1 was read as Rad51 HR inh 5, CHT inh inactive, KCC2 mod -0.062 and CHT PAM inactive.
For CCc1ccc(/C=C2/SC(=S)N(CC(=O)Nc3nc4ccccc4s3)C2=O)cc1 the results were Rad51 HR inh 0, CHT inh inactive, KCC2 mod 4.9* and CHT PAM inactive.
For COc1ccc(C)cc1NC(=O)C(=O)NNC(=O)c1ccco1 the results were Rad51 HR inh -5, CHT inh inactive, KCC2 mod 21* and CHT PAM inactive.
Screening CCOc1ccc(/C=C2\SC(=S)N(C)C2=O)cc1OC returned Rad51 HR inh 1, CHT inh inactive, KCC2 mod 0.22 and CHT PAM inactive.
